Laboratory results as given in paper PMC4303306 (Biochemistry, 2014).

Target: T1, wild-type mouse Shp2 catalytic domain (Mus musculus, UniProt P35235)
T1 sequence (P35235 224-539): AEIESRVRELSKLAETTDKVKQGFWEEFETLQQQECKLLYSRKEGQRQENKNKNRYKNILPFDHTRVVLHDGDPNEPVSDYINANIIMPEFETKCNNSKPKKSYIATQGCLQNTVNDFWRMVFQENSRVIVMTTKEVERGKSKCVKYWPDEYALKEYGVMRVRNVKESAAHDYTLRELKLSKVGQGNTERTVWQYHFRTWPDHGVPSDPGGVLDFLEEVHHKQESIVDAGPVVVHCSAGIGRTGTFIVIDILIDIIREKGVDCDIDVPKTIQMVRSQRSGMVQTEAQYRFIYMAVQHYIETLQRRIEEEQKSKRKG
Test: PTP inhibition assay with pNPP, wild-type Shp2 catalytic domain
Type: biochemical
Conditions: 120 min incubation
Summary of the method: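 Catalytic-domain PTP (50 nM) was preincubated with test compound or vehicle for 120 min at 37 °C in PTP buffer (50 mM 3,3-dimethyl glutarate pH 7.0, 1 mM EDTA, 50 mM NaCl). It was then assayed at 37 °C with pNPP at the enzyme's previously determined KM, quenched with 5 M NaOH and read at 405 nm. Activity was normalized to controls, and IC50 came from a four-parameter logistic fit. For Shp2, β-mercaptoethanol (250 μM–1 mM) was also tested at 500 nM compound.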

fluorescein
Shp2 inhibition (structure–activity comparison, Figure 2A): lack of Shp2 inhibition
